Test results as given in ChEMBL document CHEMBL2016465, “Host-directed Inhibitors of Myxoviruses: Synthesis and in vitro Biochemical Evaluation” (ACS Med Chem Lett, 2011).

Experiments:
Measles morbillivirus [1] = assay: Antiviral activity against Measles virus MVi/Alaska USA/16.00 genotype H2 infected in african green monkey Vero cells assessed as reduction in viral-induced cytopathogenicity; format: functional, organism-based; settings: MVi/Alaska USA/16.00 genotype H2, Vero
Procedure, shortened: (§1)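 Run on actively dividing cells. EC50 from four-parameter variable-slope nonlinear regression, reported as the average of four experiments ± SEM. Highest concentration tested was 75 μM.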

Vero = assay: (§2) Cytotoxicity against african green monkey Vero cells after 24 hrs by MTT assay; format: cell-based; settings: chlorocebus sabaeus, vero, 24 h
Procedure, shortened: (§3)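 Run on confluent cell monolayers to reflect acute toxicity. CC50 is given as the range of two experiments. Highest concentration tested was 75 μM.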

Measles morbillivirus [2] = assay: Antiviral activity against Measles virus; format: functional, organism-based; procedure, shortened: as §1
[3] = as §2; format: cell-based; settings: chlorocebus sabaeus, Vero cells; procedure, shortened: as §3
[4] = test system: Respiratory syncytial virus; assay: Antiviral activity against Respiratory syncytial virus; format: functional, organism-based; settings: human respiratory syncytial virus
Human respirovirus 3 = assay: Antiviral activity against Human parainfluenza virus 3; format: functional, organism-based
Mumps virus = assay: Antiviral activity against Mumps virus; format: functional, organism-based; settings: Mumps orthorubulavirus
[5] = test system: unidentified influenza virus; assay: Antiviral activity against Influenza virus; format: functional, organism-based
Paramyxoviridae = assay: Antiviral activity against Paramyxovirus measured 28 to 36 hrs post infection by cell based virus yield reduction assay; format: functional
Measles morbillivirus [6] = assay: Antiviral activity against Measles virus MVi/Alaska USA/16.00 genotype H2 infected in african green monkey Vero cells measured 28 to 36 hrs post infection by cell based virus yield reduction assay; format: functional, organism-based; settings: MVi/Alaska USA/16.00 genotype H2, Vero; procedure, shortened: as §1

Structure (SMILES) | EC50 (Measles morbillivirus [1]) | other results
COc1ccc(-n2c(SC(C)C(=O)Nc3ncc(Cl)cc3Cl)nc3ccccc32)cc1 (stereo not drawn) | 350 nM | CC50 (Vero): > 75000 nM; EC50 (Measles morbillivirus [2]): 200 nM
O=C(CSc1nc2ccccc2n1-c1ccccc1)Nc1ncc(Cl)cc1Cl |  | EC50 (Measles morbillivirus [2]): 700 nM
Cc1cccc(-n2c(SCC(=O)Nc3ncc(Cl)cc3Cl)nc3ccccc32)c1 |  | EC50 (Measles morbillivirus [2]): 2100 nM
COc1ccc(-n2c(S[C@@H](C)C(=O)Nc3ccc(C)cc3Cl)nc3ccccc32)cc1 | 300 nM | 
COc1ccc(-n2c(S[C@H](C)C(=O)Nc3ccc(C)cc3Cl)nc3ccccc32)cc1 | 200 nM | 
COc1ccc(Cn2c(NC(C)C(=O)Nc3ccc(C)cc3Cl)nc3ccccc32)cc1 (stereo not drawn) | > 150000 nM | 
COc1ccc(-n2c(CCC(=O)Nc3ccc(C)cc3Cl)nc3ccccc32)cc1 | > 150000 nM | 
Cc1ccc(NC(=O)[C@H](C)Oc2nc3ccccc3n2Cc2ccccc2)c(Cl)c1 | > 150000 nM | 
COc1ccc(-n2c([S+]([O-])C(C)C(=O)Nc3ccc(C)cc3Cl)nc3ccccc32)cc1 (stereo not drawn) | 1300 nM | CC50 (Vero): > 75000 nM
COc1ccc(-n2c(S(=O)(=O)C(C)C(=O)Nc3ccc(C)cc3Cl)nc3ccccc32)cc1 (stereo not drawn) | > 150000 nM | 
Cc1ccc(NC(=O)C(C)Sc2nc3ccccc3n2Cc2ccccc2)c(Cl)c1 (stereo not drawn) | 400 nM | CC50 (Vero): > 75000 nM
COc1ccc(Cn2c(SC(C)C(=O)Nc3ccc(C)cc3Cl)nc3ccccc32)cc1 (stereo not drawn) | 700 nM | CC50 (Vero): > 75000 nM
COc1ccc(-n2c(SC(C)C(=O)Nc3ncc(C(F)(F)F)cc3Cl)nc3ccccc32)cc1 (racemic) | 400 nM | CC50 at 24 h [3]: 9200 nM
CC(Sc1nc2ccccc2n1-c1ccc(F)cc1)C(=O)Nc1ncc(Cl)cc1Cl (racemic) | 100 nM | CC50 at 24 h [3]: 5900 nM
CCOc1ccc(-n2c(SC(C)C(=O)Nc3ncc(Cl)cc3Cl)nc3ccccc32)cc1 (racemic) | 100 nM | CC50 at 24 h [3]: 18500 nM
COc1ccc(-n2c(SC(C)C(=O)Nc3nc(C)c(Cl)cc3Cl)nc3ccccc32)cc1 (racemic) | 200 nM | CC50 at 24 h [3]: 7250 nM
COc1ccc(-n2c(SC(C)C(=O)Nc3ccc(Cl)cn3)nc3ccccc32)cc1 (racemic) | > 75000 nM | 
COc1ccc(-n2c(SC(C)C(=O)Nc3nc(C)c(Br)cc3Br)nc3ccccc32)cc1 (racemic) | 500 nM | CC50 at 24 h [3]: 9700 nM
COc1ccc(-n2c(SC(C)C(=O)Nc3ncc(C)cc3Cl)nc3ccccc32)cc1 (racemic) | 50 nM | CC50 at 24 h [3]: 880 nM
CCOc1ccc(-n2c(SC(C)C(=O)Nc3cc(C)cc(C)n3)nc3ccccc32)cc1 (racemic) | 1200 nM | 
Cc1nnc(NC(=O)C(C)Sc2nc3ccccc3n2-c2ccc(F)cc2)nc1C (racemic) | 17400 nM | 
COc1ccc(-n2c(SC(C)C(=O)Nc3cc(C)nn3C)nc3ccccc32)cc1 (racemic) | 500 nM | CC50 (Vero): 75000 nM
COc1ccc(-n2c(SC(C)C(=O)Nc3nnc(C)c(C)n3)nc3ccccc32)cc1 (racemic) | 9300 nM | 
COc1ccc(-n2c(SC(C)C(=O)Nc3nc(C)cc(Cl)n3)nc3ccccc32)cc1 (racemic) | > 75000 nM | 
COc1ccc(-n2c(SC(C)C(=O)Nc3nc(C)cs3)nc3ccccc32)cc1 (racemic) | 2800 nM | 
COc1ccc(-n2c(SC(C)C(=O)Nc3cc(C)no3)nc3ccccc32)cc1 (racemic) | 400 nM | CC50 (Vero): > 75000 nM
COc1ccc(-n2c(SC(C)C(=O)Nc3cc(Br)ccc3Br)nc3ccccc32)cc1 (racemic) | 1400 nM | 
COc1ccc(-n2c(SC(C)C(=O)Nc3ccc(C)cc3Cl)nc3ccccc32)cc1 (racemic) | 200 nM | CC50 (Vero): > 75000 nM; EC50 [4]: 10 nM; EC50 (Human respirovirus 3): 10 nM; EC50 (Mumps virus): 10 nM; EC50 [5]: 10 nM; EC50 (Paramyxoviridae): 10 nM; EC50 (Measles morbillivirus [6]): 30 nM
